Data on 4 compounds can be found in ChEMBL document CHEMBL5316332 (J Med Chem, 2023).

Broadly, the IC50 is the concentration needed to halve the response being measured. In general, ΔTm refers to the change in melting temperature against a reference sample.

Calls of active or inactive are those of the source. The rule behind the calls is not given here.

Assay [1] addresses T1, TGF-beta receptor type-1 (Homo sapiens) (UniProt P36897).
T1 sequence (whole entry): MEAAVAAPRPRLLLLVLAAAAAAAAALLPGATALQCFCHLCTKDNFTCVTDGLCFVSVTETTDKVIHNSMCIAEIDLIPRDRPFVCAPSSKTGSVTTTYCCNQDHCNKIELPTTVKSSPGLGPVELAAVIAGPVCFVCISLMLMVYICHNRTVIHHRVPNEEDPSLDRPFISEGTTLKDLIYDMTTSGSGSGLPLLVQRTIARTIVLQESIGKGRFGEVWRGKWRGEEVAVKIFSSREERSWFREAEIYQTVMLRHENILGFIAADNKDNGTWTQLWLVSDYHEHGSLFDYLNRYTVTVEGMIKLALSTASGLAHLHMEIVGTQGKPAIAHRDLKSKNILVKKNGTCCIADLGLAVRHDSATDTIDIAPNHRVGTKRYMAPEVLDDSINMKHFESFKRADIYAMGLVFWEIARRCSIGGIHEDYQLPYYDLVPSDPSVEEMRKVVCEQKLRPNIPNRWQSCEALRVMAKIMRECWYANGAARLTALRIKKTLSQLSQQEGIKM
Put plainly: (§1) Inhibition of TGFBR1 (unknown origin) by LanthaScreen TR-FRET assay. An outline of the steps:
(§2)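 Outsourced SelectScreen profiling using a LanthaScreen TR-FRET binding format, in which a tight-binding tracer is displaced from the kinase.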

Assay [2] in a line: Inhibition of BMP signalling pathway in BMP2-stimulated human HEK293T cells expressing BRE and luciferase reporter assessed as inhibition of luciferase transactivation by measuring BRE-reporter activity preincubated for 30 mins followed by BMP2 stimulation and measured after 6 hrs by Bright-GLO mediated luciferase assay. The assay is classed as cell-based. Particulars: HEK-293T. An outline of the steps: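 293T cells stably carrying a BMP-responsive-element luciferase reporter, 2 × 10^4 per well, attached overnight in phenol-red-free DMEM with 2 mM glycine and 2% heat-inactivated FBS. Pretreated 30 min with inhibitor, then 5 ng/mL BMP2 for 6 h. Bright-Glo luminescence read; IC50 by nonlinear regression.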
(In a reporter assay the amount or activity of a reporter protein is the signal.)

The subject of assay [3] is HEK293T. Put plainly: Inhibition of BMP signalling pathway in BMP2-stimulated human HEK293T cells assessed as decrease in SMAD1 phosphorylation at 25 uM preincubated for 30 mins followed by BMP2 stimulation and measured after 15 mins by Western blot analysis. It is filed as cell-based. Particulars: time 45.0 min. An outline of the steps: (§3)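 HEK293T cells, 3 × 10^5 per well, starved overnight in DMEM with 2 mM glycine and 2% heat-inactivated FBS. Pretreated 30 min with inhibitor, then 5 ng/mL BMP2 for 15 min. Lysed in M-PER with protease inhibitors. Western blot for pSMAD1/5, SMAD1, SMAD5 and GAPDH, quantified by densitometry.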
(In general: In western blotting, separated proteins are transferred to a membrane and probed.)

Assay [4] has as its system HEK293T. Kind of assay: Inhibition of BMP signalling pathway in BMP2-stimulated human HEK293T cells assessed as decrease in SMAD5 phosphorylation at 25 uM preincubated for 30 mins followed by BMP2 stimulation and measured after 15 mins by Western blot analysis. The assay is classed as cell-based. Particulars: time 45.0 min. In outline: as §3
The test system of assay [5] is HUVEC. Put plainly: Inhibition of BMP signalling pathway in BMP9-stimulated human HUVEC cells assessed as decrease in SMAD1 phosphorylation at 25 uM preincubated for 30 mins followed by BMP2 stimulation and measured after 15 mins by Western blot analysis. The assay is classed as cell-based. Particulars: time 45.0 min. In outline: (§4)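 HUVECs, about 3 × 10^5 per well, starved overnight in Kaighn's F-12 with 0.5% FBS and 30 μg/mL endothelial cell growth supplement. Pretreated 30 min with inhibitor, then stimulated with 0.5 ng/mL BMP9. Lysed in M-PER with protease and phosphatase inhibitors. Western blot for pSMAD1/5, SMAD1 and SMAD5, quantified by densitometry.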

The test system of assay [6] is HUVEC. Put plainly: Inhibition of BMP signalling pathway in BMP9-stimulated human HUVEC cells assessed as decrease in SMAD5 phosphorylation at 25 uM preincubated for 30 mins followed by BMP2 stimulation and measured after 15 mins by Western blot analysis. The following applies: time 45.0 min. The assay is classed as cell-based. An outline of the steps: as §4
In assay [7] the target is T2, Bone morphogenetic protein receptor type-2 (Homo sapiens) (UniProt Q13873).
T2 sequence (whole entry): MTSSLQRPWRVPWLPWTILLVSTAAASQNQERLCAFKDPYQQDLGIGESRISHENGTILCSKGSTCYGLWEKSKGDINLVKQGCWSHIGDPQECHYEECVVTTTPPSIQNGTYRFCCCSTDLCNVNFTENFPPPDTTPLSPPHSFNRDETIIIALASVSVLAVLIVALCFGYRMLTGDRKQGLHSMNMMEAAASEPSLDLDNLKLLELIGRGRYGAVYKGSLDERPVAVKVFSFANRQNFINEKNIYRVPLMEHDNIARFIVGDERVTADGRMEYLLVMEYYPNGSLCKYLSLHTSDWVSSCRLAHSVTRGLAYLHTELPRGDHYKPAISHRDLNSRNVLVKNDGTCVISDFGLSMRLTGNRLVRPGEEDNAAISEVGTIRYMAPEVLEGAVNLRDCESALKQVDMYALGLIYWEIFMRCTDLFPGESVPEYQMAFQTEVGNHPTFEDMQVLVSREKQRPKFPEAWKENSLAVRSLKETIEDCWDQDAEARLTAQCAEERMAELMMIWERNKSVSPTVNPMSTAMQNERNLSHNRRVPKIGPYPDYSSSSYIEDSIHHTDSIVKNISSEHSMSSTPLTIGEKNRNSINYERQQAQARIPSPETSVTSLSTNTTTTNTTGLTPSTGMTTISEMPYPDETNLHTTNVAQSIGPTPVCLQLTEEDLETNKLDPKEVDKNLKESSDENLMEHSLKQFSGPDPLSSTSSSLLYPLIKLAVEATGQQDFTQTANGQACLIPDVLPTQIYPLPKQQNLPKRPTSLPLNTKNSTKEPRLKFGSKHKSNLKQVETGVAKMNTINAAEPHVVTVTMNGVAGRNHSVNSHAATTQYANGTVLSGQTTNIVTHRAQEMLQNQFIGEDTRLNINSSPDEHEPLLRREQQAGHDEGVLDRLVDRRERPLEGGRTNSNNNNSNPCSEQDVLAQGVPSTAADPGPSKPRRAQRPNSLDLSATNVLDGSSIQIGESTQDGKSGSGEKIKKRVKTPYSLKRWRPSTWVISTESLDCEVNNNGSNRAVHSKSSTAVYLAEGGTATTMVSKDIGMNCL
Put plainly: Binding affinity to recombinant C-terminal 6His-tagged human BMPR2 (188 to 517 residues) expressed in Escherichia coli Rosetta assessed as change in melting temperature at 50 uM by SYPRO Orange dye based thermal shift assay. In outline:
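BMPR2 kinase domain-His (purified by IMAC, anion exchange and size exclusion) at 1 μg per 10 μL reaction in 50 mM Tris–HCl pH 7.5, 150 mM NaCl with SYPRO Orange 5×. Compound at 50 μM. Scanned 20 to 95 °C with fluorescence read every 10 s. Tm from the melt curve; averages of three technical replicates.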

In assay [8] the target is T2, Bone morphogenetic protein receptor type-2 (Homo sapiens). Put plainly: Inhibition of human BMPR2 at 1 uM by DiscoveRx Kinomescan method. In outline:
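Outsourced KINOMEscan panel of 403 kinases, with compound at 1 μM.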

In assay [9] the target is Activin receptor type-1-like (Homo sapiens, UniProt P37023). Kind of assay: Inhibition of ACVRL1 (unknown origin) by LanthaScreen TR-FRET assay. An outline of the steps: as §2
Activin receptor type-1-like, sequence (P37023 whole entry): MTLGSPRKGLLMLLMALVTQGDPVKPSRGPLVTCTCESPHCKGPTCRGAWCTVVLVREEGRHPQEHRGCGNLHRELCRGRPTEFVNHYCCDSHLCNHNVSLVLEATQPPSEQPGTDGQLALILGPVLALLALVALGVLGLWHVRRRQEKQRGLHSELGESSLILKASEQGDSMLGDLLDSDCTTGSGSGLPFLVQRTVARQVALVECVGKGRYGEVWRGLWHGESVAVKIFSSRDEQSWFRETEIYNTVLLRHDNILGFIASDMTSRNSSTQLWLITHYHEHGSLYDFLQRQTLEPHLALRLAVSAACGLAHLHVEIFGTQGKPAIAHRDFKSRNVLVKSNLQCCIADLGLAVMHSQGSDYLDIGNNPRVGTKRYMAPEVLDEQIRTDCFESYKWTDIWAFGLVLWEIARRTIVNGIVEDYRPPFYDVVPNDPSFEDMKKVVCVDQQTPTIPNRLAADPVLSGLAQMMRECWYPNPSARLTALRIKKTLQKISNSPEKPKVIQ
For orientation: TR-FRET usually uses a lanthanide donor and a delayed reading to cut background.

For the next assay, the target named is T3, TGF-beta receptor type-1 (Homo sapiens, UniProt P36897).
T3 sequence (P36897 whole entry): T1 sequence (whole entry)
The description is as §1. In outline:
as §2

As for `COc1cnc(Nc2cccc(S(N)(=O)=O)c2)nc1N1CCN(c2ccccc2)C(=O)C1`, the inhibition entry in assay [1] is “inactive”. The half-maximal inhibitory concentration (IC50) in [2] stood at 6.92 µM. Further, the inhibition entry in the assay with HEK293T [3], with HEK293T [4], with HUVEC [5] and in the assay with HUVEC [6] was “Active” throughout.
Take `CNC(=O)[C@@H]1CC[C@@H](n2c(-c3ccc4cnccc4c3)nc3ccc(C(=O)NCc4cccc(C(N)=O)c4)cc32)C1`: the shift in melting temperature (ΔTm) in [7] came out at 15.7 °C. For the same compound, the inhibition entry in [8] was “Active”. In addition, the results for the IC50 (in assay [9]; on TGF-beta receptor type-1; in [2]) were 0.267 µM, over 1 µM and 24.1 µM, respectively.
`CNC(=O)CCc1ccc(C(=O)NCc2cccc(N3CCN(c4nc(Nc5cccc(S(N)(=O)=O)c5)ncc4OC)CC3)c2)cc1`: the ΔTm in [7] came to 13.9 °C. Further, in [1], the inhibition entry is “inactive”. Besides, in [2], the IC50 was found to be 4.87 µM.
Consider `NC(=O)c1cccc(CNC(=O)c2ccc3nc(-c4ccc5cnccc5c4)n(C4CCCC4)c3c2)c1`, for which the half-inhibitory concentration (IC50) was 0.131 µM in assay [9], over 1 µM against TGF-beta receptor type-1 and 6.19 µM in assay [2]. For the same compound, the inhibition result in the assay on HEK293T [3], in the assay with HEK293T [4], with HUVEC [5] and with HUVEC [6] was “Active” throughout.
